Measurements pooled from the literature.
Each line is one published result; the experiments were not run side by side.

| Structure (SMILES) | method | matrix | time | pH | temperature | setting | solubility |
| --- | --- | --- | --- | --- | --- | --- | --- |
| COc1ccc(Cn2cc(CO[C@@H]3O[C@H]4[C@H](OC[C@H]4O)[C@H]3O)nn2)cc1 | – | PBS | – | pH 7.4 | – | – | 198 µM |
| Cn1cc(Nc2ncnc3ccc(-c4cccc(N5CCOCC5)c4)cc23)cn1 | – | aqueous buffer | – | pH 7.4 | 25 °C | – | 1.5 µM |
| OCc1ccc(-c2nn(Cc3ccccc3)c3ccccc23)o1 | – | aqueous buffer | 6 h | pH 7.4 | – | – | 3 µg/mL |
| COc1cc(NC(=O)Cn2cc(Cl)c3ccc(-c4cnn(C)c4)cc32)cc(OC)c1OC | – | PBS | – | pH 7.4 | – | – | < 2.7 µM |
| CNS(=O)(=O)c1ccc(Nc2ncc(C(F)(F)F)c([C@H]3CC[C@](C)(O)CC3)n2)c(C)c1 | – | PBS | 2 h | pH 7.4 | – | – | 0.4 µM |
| O=c1c2c([nH]c3cc(Oc4ccc(OC(F)(F)F)cc4)ccc13)CCCC2 | absorbance | aqueous buffer | 90 min | pH 7.4 | – | – | 18.5 µM |
| COc1cc(Cn2nc(-c3ccc(CO)o3)c3ccccc32)ccn1 | – | aqueous buffer | 6 h | pH 7.4 | – | – | > 33 µg/mL |
| CC[C@H]1OC(=O)[C@H](C)[C@@H](O[C@H]2C[C@@](C)(OC)[C@@H](O)[C@H](C)O2)[C@H](C)[C@@H](O[C@@H]2O[C@H](C)C[C@H](N(C)C)[C@H]2O)[C@](C)(O)C[C@@H](C)C(=O)[C@H](C)[C@@H](O)[C@]1(C)O | – | aqueous buffer | 18 h | pH 7.4 | – | – | 664 µM |
| COc1ccc(Nc2cnnc3cc(-c4cnc(N5CCCN(C)CC5)nc4)ccc23)cc1Cl | – | aqueous buffer | – | pH 7.4 | 25 °C | – | 1000 µM |
| Cc1ccc(Oc2ccc(NC(=O)CNc3ccccc3N3CCCC3=O)cc2)cc1 | – | PBS | – | pH 7.4 | – | – | 9.1 µM |
| Cc1ccccc1CN1C(=O)C2=C(CCN(Cc3ccccc3)C2)N2CCN=C12 | shake flask | aqueous buffer | – | pH 4 | – | – | 92100 µg/mL |
| COc1cnccc1Cn1nc(-c2ccc(CO)o2)c2ccccc21 | – | aqueous buffer | 6 h | pH 7.4 | – | – | > 33 µg/mL |
| CCOC(=O)C1=C(CN2CCC[C@@H]2C(=O)Nc2ccc(B(O)O)cc2)NC(c2nccs2)=N[C@H]1c1ccc(F)cc1Br | HPLC | aqueous buffer | – | pH 7.4 | – | – | 4.14 µg/mL |
| CC(C)(C)OC(=O)N1CCC(Oc2ccc3c(=O)c4c(F)cc(Cl)cc4[nH]c3c2)C1 (centres unmarked) | absorbance | aqueous buffer | 90 min | pH 7.4 | – | – | < 3.12 µM |
| Cc1ccc(N(C)c2ccc(NC(=O)CN(C)c3cccnc3N3CCCC3=O)cc2)cc1 | – | PBS | – | pH 7.4 | – | – | 16 µM |
| CCCN1C(=O)COc2ccc(S(=O)(=O)Nc3cc(OC)ccc3OC)cc21 | – | PBS | 8 h | pH 7.4 | – | – | 100 µM |
| O=C(Nc1ccc(OC(F)(F)F)cc1)N[C@H]1CC[C@H](Oc2ccc(C(=O)O)cc2)CC1 | – | simulated gastric fluid | 10 min | pH 1 | 37 °C | acidic | 0.0002 µg/mL |
| CN1CCN(c2cccc(-c3ccc4ncnc(Nc5ccc(Cl)c(C(F)(F)F)c5)c4c3)c2)CC1 | – | aqueous buffer | – | pH 7.4 | 25 °C | – | < 1.4 µM |
| CCCN(CCC)CCCOc1ccc2c(=O)c3c([nH]c2c1)CCCC3 | absorbance | aqueous buffer | 90 min | pH 7.4 | – | – | > 500 µM |
| OCc1ccc(-c2nn(Cc3ccccc3)c3cnccc23)o1 | – | aqueous buffer | 6 h | pH 7.4 | – | – | > 45 µg/mL |
| O=C([O-])CN1CCNCCN(CC(=O)[O-])CCNCC1.[Mn+2] | – | water | – | – | – | – | 470000 µg/mL |
| CCN(c1ccc(C)cc1)c1ccc(NC(=O)CN(C)c2ccccc2N2CCCC2=O)cn1 | – | PBS | – | pH 7.4 | – | – | 3.4 µM |

| Structure (SMILES) | method | matrix | time | pH | temperature | setting | solubility |
| --- | --- | --- | --- | --- | --- | --- | --- |
| Clc1cccc(Nc2ncnc3ccc(-c4cccc(N5CCOCC5)c4)cc23)c1 | – | aqueous buffer | – | pH 7.4 | 25 °C | – | 12 µM |
| O=c1c2ccc(Oc3ccc(OC(F)(F)F)cc3)cc2[nH]c2ccc(Cl)c(F)c12 | absorbance | aqueous buffer | 90 min | pH 7.4 | – | – | < 3.12 µM |
| OCc1ccc(-c2nn(Cc3cccnc3)c3ccccc23)o1 | – | aqueous buffer | 6 h | pH 7.4 | – | – | > 45 µg/mL |
| c1coc(Nc2ncnc3ccc(-c4cncc(N5CCOCC5)n4)cc23)n1 | – | aqueous buffer | – | pH 7.4 | 25 °C | – | 19 µM |
| NCc1ccc(-c2nn(Cc3ccccc3)c3ccccc23)o1 | – | aqueous buffer | 6 h | pH 7.4 | – | – | > 45 µg/mL |
| C[C@@H]1COCCN1c1cccc(-c2ccc3ncnc(Nc4ncco4)c3c2)c1 | – | aqueous buffer | – | pH 7.4 | 25 °C | – | 23 µM |
| CNS(=O)(=O)c1ccc(Nc2ncc(C(F)(F)F)c(N3CCC(C)(O)CC3)n2)c(C)c1 | – | PBS | 2 h | pH 7.4 | – | – | 2.7 µM |
| O=C(O)c1cc(-c2ccc(-n3ccnn3)cc2)cc(-n2cc(-c3ccc(C(F)(F)F)cc3)nn2)c1 | – | aqueous buffer | – | pH 4 | – | – | 0.74 µg/mL |
| C[C@H]1CN(c2cccc(-c3ccc4ncnc(Nc5ncco5)c4c3)c2)CCO1 | – | aqueous buffer | – | pH 7.4 | 25 °C | – | 6 µM |
| COc1cnc(Nc2cnnc3ccc(-c4ccc(N5CCN(C)CC5)cc4)cc23)nc1 | – | aqueous buffer | – | pH 7.4 | 25 °C | – | 26 µM |
| c1ccc(Oc2ccc(Nc3c4c(nc5ccccc35)CCC4)cc2)cc1 | nephelometry | aqueous buffer | 30 min | pH 6.5 | – | – | 1.6 to 3.1 µg/mL |
| COc1cc(NC(=O)Cn2ccc3cc(F)c(-c4cnn(C)c4)cc32)cc(OC)c1OC | – | PBS | – | pH 7.4 | – | – | < 2.7 µM |
| CN(C)CCOc1ccc2c(=O)c3c([nH]c2c1)CCCC3 | absorbance | aqueous buffer | 90 min | pH 7.4 | – | – | > 500 µM |
| CCOC(=O)C1=C(CN2CCOCC2)NC(c2nccs2)=NC1c1ccc(F)cc1Br (centres unmarked) | HPLC | aqueous buffer | – | pH 2 | – | – | 183 µg/mL |
| CN1CCN(c2cccc(-c3ccc4ncnc(Nc5ncco5)c4c3)c2)CC1 | – | aqueous buffer | – | pH 7.4 | 25 °C | – | 520 µM |
| Cc1cc(-c2ccnc3[nH]cc(F)c23)cc(F)c1[C@@]1(O)[C@H](C)CN(C2CCS(=O)(=O)CC2)C[C@@H]1C | – | aqueous buffer | – | – | – | – | > 50 µg/mL |
| Cc1ccc(N(c2ccc(NC(=O)CN(C)c3ccccc3N3CCCC3=O)cc2)C(C)C)cc1 | – | PBS | – | pH 7.4 | – | – | < 2.5 µM |
| Oc1ccc(/C=C/c2cc(O)cc(O)c2)cc1 | HPLC | aqueous buffer | 24 h | pH 6.8 | – | – | 79.5 µg/mL |
| CC(C)(C(=O)O)[C@H](NC(=O)Cc1cccc(I)c1)c1ccc2oc(=O)[nH]c2c1 | – | aqueous buffer | – | pH 6.8 | – | – | > 700 µM |
| Cc1ccc(N(C)c2ccc(NC(=O)CN(C)c3ccccc3N3CCCC3=O)cc2)cc1 | – | PBS | – | pH 7.4 | – | – | 7.2 µM |
| CCOc1ccc(Nc2c3c(nc4ccccc24)CCC3)cc1 | nephelometry | aqueous buffer | 30 min | pH 6.5 | – | – | 12.5 to 25 µg/mL |
| c1cc(-c2ccc3ncnc(Nc4ncco4)c3c2)nc(N2C[C@H]3C[C@@H]2CO3)n1 | – | aqueous buffer | – | pH 7.4 | 25 °C | – | 48 µM |
